Measured values published in ChEMBL document CHEMBL1153903, “Tethered thiazolidinone dimers as inhibitors of the bacterial type III secretion system” (Bioorg Med Chem Lett, 2009).

Assay: Inhibition of T3SS-dependent SipA secretion in Salmonella Typhimurium
Design: species or system Salmonella enterica subsp. enterica serovar Typhimurium
How it was run: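 Salmonella typhimurium type III secretion read out as secretion of the substrate SipA into culture supernatants. Supernatant proteins TCA-precipitated, resolved by SDS-PAGE and Western blotted with anti-SipA antibody; IC50 derived from the reduction in secreted SipA.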

| Compound | IC50 [µM] |
| --- | --- |
| COc1cc(/C=C2\S/C(=N\c3ccccc3)N(CC(=O)Nc3ccccc3NC(=O)CN3C(=O)/C(=C/c4cc(OC)c(O)c(OC)c4)S/C3=N\c3ccccc3)C2=O)cc(OC)c1O | 22 |
| COc1cc(/C=C2\S/C(=N\c3ccccc3)N(CCNC(=O)C3CCCN3C(=O)CN3C(=O)/C(=C/c4cc(OC)c(O)c(OC)c4)S/C3=N\c3ccccc3)C2=O)cc(OC)c1O (configuration not stated) | 55 |
| COc1cc(/C=C2\S/C(=N\c3ccccc3)N(CCCCCCNC(=O)CCCN3C(=O)/C(=C/c4cc(OC)c(O)c(OC)c4)S/C3=N\c3ccccc3)C2=O)cc(OC)c1O | 17 |
| COc1cc(/C=C2\S/C(=N\c3ccccc3)N(c3ccccc3)C2=O)cc(OC)c1O | 83 |
| COc1cc(/C=C2\S/C(=N\c3ccccc3)N(CCCCCCNC(=O)CN3C(=O)/C(=C/c4cc(OC)c(O)c(OC)c4)S/C3=N\c3ccccc3)C2=O)cc(OC)c1O | 5 |
| COc1cc(/C=C2\S/C(=N\c3ccccc3)N(CCCNC(=O)CN3C(=O)/C(=C/c4cc(OC)c(O)c(OC)c4)S/C3=N\c3ccccc3)C2=O)cc(OC)c1O | 48 |
| COc1cc(/C=C2\S/C(=N\c3ccccc3)N(CCN3CCN(CCN4C(=O)/C(=C/c5cc(OC)c(O)c(OC)c5)S/C4=N\c4ccccc4)CC3)C2=O)cc(OC)c1O | 44 |
| COc1cc(/C=C2\S/C(=N\c3ccccc3)N(CCCCCCNCCN3C(=O)/C(=C/c4cc(OC)c(O)c(OC)c4)S/C3=N\c3ccccc3)C2=O)cc(OC)c1O | 65 |
| COc1cc(/C=C2\S/C(=N\c3ccccc3)N(CCCCNC(=N)NCCN3C(=O)/C(=C/c4cc(OC)c(O)c(OC)c4)S/C3=N\c3ccccc3)C2=O)cc(OC)c1O | 47 |
| COc1cc(/C=C2\S/C(=N\c3ccccc3)N(CCCNC(=O)[C@H](CCCNC(=N)N)NC(=O)CN3C(=O)/C(=C/c4cc(OC)c(O)c(OC)c4)S/C3=N\c3ccccc3)C2=O)cc(OC)c1O | 48 |
| COc1cc(/C=C2\S/C(=N\c3ccccc3)N(CC(=O)Nc3cccc(NC(=O)CN4C(=O)/C(=C/c5cc(OC)c(O)c(OC)c5)S/C4=N\c4ccccc4)c3)C2=O)cc(OC)c1O | 80 |
| COc1cc(/C=C2\S/C(=N\c3ccccc3)N(CCCNC(=O)[C@H](Cc3ccc(-c4ccccc4)cc3)NC(=O)[C@H](CCCN)N3C(=O)/C(=C/c4cc(OC)c(O)c(OC)c4)S/C3=N\c3ccccc3)C2=O)cc(OC)c1O | 49 |
